For experiment [1], the system named is Candida albicans. The experiment in a line: Minimum inhibitory concentration against Candida albicans at a pH of 5.7 using SDB medium. In kind it is functional. The procedure, abridged:
(§1)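 Broth dilution in Sabouraud dextrose broth, pH 5.7. Compounds dissolved in DMSO or ethanol, serially diluted in medium, inoculated and incubated at 27 °C. Wells read visually at 48 h. MIC is the lowest concentration giving complete growth inhibition.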

For experiment [2], the system named is Candida albicans. The experiment in a line: Minimum inhibitory concentration against Candida albicans using eagles minimum essential medium (EMEM). It is filed as functional. In a few lines:
(§2)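 Candida MICs in Eagle's minimum essential medium, pH 7.0. Compounds in DMSO or ethanol were serially diluted in medium, inoculated and incubated at 37 °C under CO₂. […] The summary value is the geometric mean of the MICs across strains.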

For experiment [3], the system named is Candida albicans. The experiment in a line: Minimum inhibitory concentration against Candida stellatoidea at a pH of 5.7 using SDB medium. It is filed as functional. The procedure, abridged: as §1
Another experiment deals with Candida. In words: Compound is evaluated for geometric mean of MIC values of Candida species. It is filed as functional. Set-up: unit not given beside the values.
Experiment [4] has as its system Candida tropicalis. The experiment in a line: Minimum inhibitory concentration against Candida tropicalis at a pH of 5.7 using SDB medium. In kind it is functional. In a few lines:
as §1

For experiment [5], the system named is Candida tropicalis. In words: Minimum inhibitory concentration against Candida tropicalis using eagles minimum essential medium (EMEM). In kind it is functional. The procedure, abridged: as §2
The test system of experiment [6] is Arthrodermataceae. In words: (§3) Compound is evaluated for geometric mean of MIC values of dermatophytes. Set-up: unit not given beside the values. It is filed as functional. In a few lines: (§4)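 Dermatophyte isolates tested by serial broth dilution in SDB, pH 5.7. Compound stocks in DMSO or ethanol, incubated at 27 °C, and growth read visually at 72 h. MIC is the lowest concentration with no visible growth. The summary value is the geometric mean of the MICs across the organisms.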

In a further experiment the test system is Epidermophyton floccosum. In words: Minimum inhibitory concentration against Epidermophyton floccosum at a pH of 5.7 using SDB medium. In kind it is functional. The procedure, abridged:
as §4

The species entered for experiment [7] is Cavia porcellus. The experiment in a line: Lession score which is determined as number of animals minus days to become negative. It is filed as functional. In a few lines: (§5)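 Guinea pigs (5 per compound) infected with T. mentagrophytes D24 by swabbing a homogenate onto shaven, abraded skin. From day 4 post-infection, 0.25% (w/v) compound in EtOH–PEG 400–glycerol (10:45:45) was rubbed in topically twice daily for 10 days. Hair samples were cultured on SDA at 27 °C for up to 16 days. Read-outs were the % negative cultures and the day each animal became culture-negative.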

The test system of experiment [8] is Cavia porcellus. The experiment in a line: In vivo inhibition of topical Trichophyton infection in Guinea Pig after drug administration. In kind it is functional. The procedure, abridged: as §5
Experiment [9] concerns Cavia porcellus. In words: In vivo inhibition of topical Trichophyton infection in Guinea Pig during drug administration. It is filed as functional. The procedure, abridged: as §5
Experiment [10] has as its system Cricetinae gen. sp. In words: Inhibition of Vaginal Candida (C-43 strain) infection in Hamsters, estimated as Percent Area under curve at 0.05 % concentration after 8 days of administration. It is filed as functional, Cricetulus griseus. In a few lines:
(§6)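 Hamster vaginal C. albicans infection (strains C43 or C60; 10 animals per compound). From day 5 post-infection, a cotton pellet holding 0.15 mL of 0.05% or 0.01% (w/w) compound in EtOH–PEG 400–glycerol (10:45:45) was inserted once daily for 4 or 8 days. Vaginal swabs were filtered and the filters cultured on SDA at 37 °C for 48 h. Read-out was the area under the % negative cultures versus time curve.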

For experiment [11], the system named is Cricetinae gen. sp. The experiment in a line: Inhibition of Vaginal Candida (C-60 strain) infection in Hamsters, estimated as Percent Area under curve at 0.05 % concentration after 4 days of administration. It is filed as functional, Cricetulus griseus. The procedure, abridged:
as §6

Experiment [12] has as its system Cricetinae gen. sp. The experiment in a line: Inhibition of Vaginal Candida (C-60 strain) infection in Hamsters, estimated as Percent Area under curve at 0.05 % concentration after 8 days of administration. In kind it is functional, Cricetulus griseus. In a few lines:
as §6

A further experiment relates to Microsporum canis. In words: Minimum inhibitory concentration against Microsporum canis at a pH of 5.7 using SDB medium. It is filed as functional. In a few lines:
as §4

In the next experiment the test system is Trichophyton benhamiae. The experiment in a line: Minimum inhibitory concentration against Trichophyton mentagrophytes at a pH of 5.7 using SDB medium. It is filed as functional, Arthroderma benhamiae. In a few lines: as §4
Another experiment has as its system Trichophyton rubrum. The experiment in a line: Minimum inhibitory concentration against Trichophyton rubrum at a pH of 5.7 using SDB medium. It is filed as functional. In a few lines: as §4
Experiment [13] is described as follows: Geometric mean for the above three species of Candida, tested in EMEM medium. It is filed as functional. In a few lines:
as §2

Experiment [14] has as its system Candida albicans. The experiment in a line: Minimum inhibitory concentration against Candida stellatoidea using eagles minimum essential medium (EMEM). In kind it is functional. The procedure, abridged:
as §2

The next experiment relates to Candida parapsilosis. The experiment in a line: Minimum inhibitory concentration against Candida parapsilosis at a pH of 5.7 using SDB medium. In kind it is functional. The settings on record: Lodderomyces parapsilosis. In a few lines:
as §1

Experiment [15] deals with Cricetinae gen. sp. The experiment in a line: Inhibition of Vaginal Candida (C-60 strain) infection in Hamsters, estimated as Percent Area under curve at 0.01 % concentration after 4 days of administration. It is filed as functional, Cricetulus griseus. The procedure, abridged: as §6
The subject of the next experiment is Nannizzia gypsea. The experiment in a line: Minimum inhibitory concentration against Microsporum gypseum at a pH of 5.7 using SDB medium. It is filed as functional. In a few lines:
as §4

Experiment [16] deals with Arthrodermataceae. The experiment is described as §3. It is filed as functional. The procedure, abridged: as §4
For experiment [17], the system named is Cricetinae gen. sp. In words: Inhibition of Vaginal Candida (C-43 strain) infection in Hamsters, estimated as Percent Area under curve at 0.25 % concentration after 8 days of administration. In kind it is functional, Cricetulus griseus.
Experiment [18] concerns Cricetinae gen. sp. In words: Inhibition of Vaginal Candida (C-60 strain) infection in Hamsters, estimated as Percent Area under curve at 0.25 % concentration after 4 days of administration. It is filed as functional, Cricetulus griseus.
Experiment [19] deals with Cricetinae gen. sp. The experiment in a line: Inhibition of Vaginal Candida (C-60 strain) infection in Hamsters, estimated as Percent Area under curve at 0.25 % concentration after 8 days of administration. It is filed as functional, Cricetulus griseus.

SMILES strings stand for the structures. In brackets after ≈: the same amount, converted by molar mass. Several values for one entry are separate records, joined by “and”; a condition that tells them apart may be missing. Equal values may be shown once.

Consider `Clc1ccc(C2(Cn3ccnc3)OCc3ccccc32)cc1` (stereo not drawn), for which the MIC in the experiment on Candida albicans [1] was 16 µg/mL (≈ 51.5 µM); with Candida albicans [2], under 0.031 µg/mL; in the experiment on Candida albicans [3], 32 µg/mL (≈ 103 µM); in the experiment with Candida tropicalis [4], 16 µg/mL (≈ 51.5 µM); against Candida tropicalis [5], 0.125 µg/mL (≈ 0.402 µM); against Epidermophyton floccosum it was under 0.031 µg/mL. Also, the MIC in the experiment on Microsporum canis is 2 µg/mL (≈ 6.44 µM); in the experiment on Trichophyton benhamiae, 2 µg/mL (≈ 6.44 µM); against Trichophyton rubrum, 2 µg/mL (≈ 6.44 µM); against Candida albicans [14], under 0.031 µg/mL; against Candida parapsilosis it was 0.25 µg/mL (≈ 0.804 µM); in the experiment with Nannizzia gypsea it was 4 µg/mL (≈ 12.9 µM). The values for the Geometric mean (in the experiment on Candida; in the experiment on Arthrodermataceae [6]; in [13]) were 7.2, under 0.86 and under 0.03, respectively. The Lesion score in the experiment filed under Cavia porcellus [7] is 3 and >2. Besides, the Culture negative is on record as 87% with Cavia porcellus [8] and 90% in the experiment with Cavia porcellus [9]. The Inhibition with Cricetinae gen. sp. [10] is reported as 89%; in the experiment with Cricetinae gen. sp. [11], 88%; with Cricetinae gen. sp. [12], 88%; in the experiment on Cricetinae gen. sp. [15] it was 30%.

As for `c1ccc(C2(Cn3ccnc3)SCc3ccccc32)cc1` (stereo not drawn), the MIC is 64 µg/mL (≈ 219 µM) against Candida albicans [1]; 0.25 µg/mL (≈ 0.855 µM) in the experiment on Candida albicans [2]; 64 µg/mL (≈ 219 µM) with Candida albicans [3]; 64 µg/mL (≈ 219 µM) in the experiment on Candida tropicalis [4]; 0.125 µg/mL (≈ 0.427 µM) in the experiment on Candida tropicalis [5]; 0.063 µg/mL (≈ 0.215 µM) in the experiment with Epidermophyton floccosum. Also, the minimum inhibitory concentration (MIC) in the experiment with Microsporum canis worked out at 4 µg/mL (≈ 13.7 µM); in the experiment on Trichophyton benhamiae, 2 µg/mL (≈ 6.84 µM); against Trichophyton rubrum, 2 µg/mL (≈ 6.84 µM); in the experiment on Candida albicans [14] it was 0.25 µg/mL (≈ 0.855 µM); in the experiment with Candida parapsilosis it was 16 µg/mL (≈ 54.7 µM); in the experiment with Nannizzia gypsea, 16 µg/mL (≈ 54.7 µM). Also, the Geometric mean with Candida turned out to be 53; in the experiment with Arthrodermataceae [16], 1.7; in [13] it was 0.19.

For `Clc1ccc(COC(Cn2ccnc2)c2ccc(Cl)cc2Cl)c(Cl)c1` (stereo not drawn) [MICONAZOLE], the MIC is 8 µg/mL (≈ 19.2 µM) in the experiment on Candida albicans [1]; 0.25 µg/mL (≈ 0.601 µM) in the experiment with Candida albicans [2]; 8 µg/mL (≈ 19.2 µM) with Candida albicans [3]; 4 µg/mL (≈ 9.61 µM) in the experiment on Candida tropicalis [4]; 0.125 µg/mL (≈ 0.3 µM) against Candida tropicalis [5]; under 0.031 µg/mL with Epidermophyton floccosum. The MIC against Microsporum canis is under 0.031 µg/mL; in the experiment on Trichophyton benhamiae, under 0.031 µg/mL; with Trichophyton rubrum, under 0.031 µg/mL; against Candida albicans [14] it was 0.125 µg/mL (≈ 0.3 µM); against Candida parapsilosis, under 0.031 µg/mL; with Nannizzia gypsea it was 1 µg/mL (≈ 2.4 µM). Also, the results for the Geometric mean (in the experiment on Candida; with Arthrodermataceae [6]; in [13]) were under 1.8, under 0.03 and 0.18, respectively. For the same molecule, the Culture negative in the experiment with Cavia porcellus [8] came to 60%; in the experiment on Cavia porcellus [9] it was 20%. Also, the Inhibition in the experiment on Cricetinae gen. sp. [17] is recorded as 69%; in the experiment with Cricetinae gen. sp. [18], 63%; with Cricetinae gen. sp. [19] it was 63%; in the experiment with Cricetinae gen. sp. [15], 33%.

The MIC is the lowest concentration found to suppress growth. By Inhibition is commonly meant how much of the control response was suppressed.

The values above are taken from ChEMBL document CHEMBL1125351, “Isobenzofurans as conformationally constrained miconazole analogues with improved antifungal potency” (1992).
